ChEMBL document CHEMBL1806459, “Discovery of N-(1-ethylpropyl)-[3-methoxy-5-(2-methoxy-4-trifluoromethoxyphenyl)-6-methyl-pyrazin-2-yl]amine 59 (NGD 98-2): an orally active corticotropin releasing factor-1 (CRF-1) receptor antagonist” (J Med Chem, 2011)
Active and inactive are the calls of the source. The rule behind the calls is not given here.

What was measured:
[1] = Inhibition of AMPA receptor at 4 uM
How it was run: (§1)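 Selectivity panel of 69 targets, test compound at 4 μM, a level set by aqueous solubility limits; percent inhibition recorded per target.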

[2] = target: Type-1 angiotensin II receptor (Homo sapiens) (UniProt P30556); assay: Inhibition of angiotensin AT1 receptor at 4 uM
How it was run: (§2)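 Single-concentration screen within a 69-target selectivity panel. The test concentration was 4 μM, a level set by the compound's limited aqueous solubility.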

[3] = target: 5-hydroxytryptamine receptor 2A (Homo sapiens) (UniProt P28223); assay: Inhibition of Serotonin 5HT2A receptor at 4 uM; how it was run: as §2
Rattus norvegicus [4] = assay: Decrease in restrained-stress induced […] release in plasma of Sprague-Dawley rat at 10 mg/kg, po pretreated with compound for 3 hrs by radioimmunoassay; assay type: functional, organism-based; parameters: dose 10 mg/kg
How it was run: (§3)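 Rats orally pretreated, then restrained for 10 min to induce stress. Plasma ACTH measured and compared with vehicle/no-stress and vehicle/stress groups.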

[5] = target: Cannabinoid receptor 2 (Homo sapiens) (UniProt P34972); assay: Inhibition of cannabinoid CB2 receptor at 4 uM; how it was run: as §2
Rattus norvegicus [6] = assay: Toxicity in Sprague-Dawley rat assessed as effect on vertical activity at 10 mg/kg, po measured after 3 hrs for 1 hr; assay type: organism-based; parameters: dose 10 mg/kg, route oral; conditions: in vivo
How it was run: (§4)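 Rats not habituated to the test environment, dosed orally at 3, 10 and 30 mg/kg. Spontaneous locomotor activity recorded after dosing: horizontal activity as movement time, plus vertical activity (rearing). Test run to exclude sedation.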

[7] = target: B2 bradykinin receptor (Homo sapiens) (UniProt P30411); assay: Inhibition of bradykinin B2 receptor at 4 uM; how it was run: as §2
[8] = target: Corticotropin-releasing factor receptor 1 (Homo sapiens) (UniProt P34998); conditions: IMR-32, 10 uM
[9] = target: Cannabinoid receptor 1 (Homo sapiens) (UniProt P21554); assay: Inhibition of cannabinoid CB1 receptor at 4 uM; how it was run: as §2
Rattus norvegicus [10] = assay: AUC (0 to 24 hrs) in rat at 10 mg/kg, po; assay type: ADME, organism-based, Plasma; parameters: time < 24 hr, dose 10 mg/kg, route oral; conditions: in vivo
[11] = Plasma protein binding in human; assay type: ADME, cell-free; conditions: read-out: PPB (converted)
How it was run: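 Binding to human plasma protein measured as percent bound.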

[12] = Inhibition of Neurotensin receptor at 4 uM; how it was run: as §2
[13] = Clearance in rat at 10 mg/kg, po; assay type: ADME, organism-based; parameters: dose 10 mg/kg, route oral; conditions: in vivo
[14] = Inhibition of phosphodiesterase 3 at 4 uM; how it was run: as §2
[15] = target: Adenosine receptor A3 (Homo sapiens) (UniProt P0DMS8); assay: Inhibition of adenosine A3 receptor at 4 uM; how it was run: as §2
[16] = target: Substance-K receptor (Homo sapiens) (UniProt P21452); assay: Inhibition of Neurokinin NK2 receptor at 4 uM; how it was run: as §2
Rattus norvegicus [17] = assay: Toxicity in Sprague-Dawley rat assessed as effect on vertical activity at 30 mg/kg, po measured after 3 hrs for 1 hr; assay type: organism-based; parameters: dose 30 mg/kg, route oral; conditions: in vivo; how it was run: as §4
[18] = target: Endothelin-1 receptor (Homo sapiens) (UniProt P25101); assay: Inhibition of endothelin ETA at 4 uM; how it was run: as §2
Rattus norvegicus [19] = assay: Volume of distribution at steady state in rat at 10 mg/kg, po; assay type: ADME, organism-based; parameters: dose 10 mg/kg, route oral; conditions: in vivo
How it was run: (§5)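 Rat pharmacokinetics: compounds given iv (1 or 3 mg/kg) and po (5 or 10 mg/kg) in 2% Vitamin E TPGS (tocopheryl polyethylene glycol 1000 succinate). Plasma sampled over 24 h for Cmax, Tmax, AUC0–24 h, T1/2, clearance, Vss and oral bioavailability. Brain to plasma ratio also measured.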

[20] = Half life in human microsomes; assay type: ADME, Microsome
How it was run: (§6)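 Stability in human or rat liver microsomes; half-life (T1/2, min) of compound turnover reported.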

[21] = Cmax in rat at 1 mg/kg, iv; assay type: ADME, organism-based; parameters: dose 1 mg/kg, route intravenous; conditions: in vivo
How it was run: (§7)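 Rat PK, intravenous arm of a paired iv/po study. Dosed in 2% Vitamin E TPGS (tocopheryl polyethylene glycol 1000 succinate). Parameters derived from plasma: Cmax, AUC0–24 h, terminal T1/2.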

Rattus norvegicus [22] = assay: AUC (0 to 24 hrs) in rat at 1 mg/kg, iv; assay type: ADME, organism-based, Plasma; parameters: time < 24 hr, dose 1 mg/kg, route intravenous; conditions: in vivo; how it was run: as §7
[23] = Inhibition of adenosine transporter at 4 uM; how it was run: as §2
Rattus norvegicus [24] = assay: Decrease in restrained-stress induced […] release in plasma of po dosed Sprague-Dawley rat pretreated with compound for 3 hrs by radioimmunoassay; assay type: functional, organism-based; how it was run: as §3
[25] = Inhibition of phosphodiesterase 2 at 4 uM; how it was run: as §2
Rattus norvegicus [26] = assay: Antihyperlocomotion activity in Wistar rat assessed as decrease in CRF-induced hyperlocomotion at 10 mg/kg, po administered 3 hrs before CRF challenge measured after 1 hr; assay type: functional, organism-based; parameters: dose 10 mg/kg
How it was run: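 Rats received 0.3 μg CRF intracerebroventricularly, with oral pretreatment 3 h before in vehicle TPGS. Readout was movement time (locomotor activity), compared against TPGS/CRF controls.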

[27] = Inhibition of phosphodiesterase 4 at 4 uM; how it was run: as §2
[28] = Half life in rat microsomes; assay type: ADME, Microsome; how it was run: as §6
hERG (KCNH2) = hERG (KCNH2) (Homo sapiens, UniProt Q12809); assay: Inhibition of human ERG expressed in african green monkey COS7 cells at 3 uM by electrophysiological assay; assay type: cell-based; conditions: COS-7 cells (African green monkey) expressing human ERG
[29] = target: Corticotropin-releasing factor receptor 1 (Rattus norvegicus, UniProt P35353); assay: Displacement of [125I]-sauvagine from rat CRF-1 receptor expressed in rat cortical membrane after 2 hrs by scintillation counting; assay type: cell membranes
How it was run: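 Displacement of [125I]-sauvagine binding from rat cortical membrane homogenate with increasing compound concentrations; Ki derived.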

[30] = target: Sodium-dependent noradrenaline transporter (Homo sapiens) (UniProt P23975); assay: Inhibition of norepinephrine transporter at 4 uM; how it was run: as §2
[31] = Inhibition of BGTX-insensitive N-neuronal receptor at 4 uM; how it was run: as §1
[32] = Inhibition of Sodium channel site 2 at 4 uM; how it was run: as §2
[33] = target: Glucocorticoid receptor (Homo sapiens) (UniProt P04150); assay: Inhibition of glucocorticoid receptor at 4 uM; how it was run: as §2
[34] = target: Histamine H1 receptor (Homo sapiens) (UniProt P35367); assay: Inhibition of Histamine H1 receptor at 4 uM; how it was run: as §1
[35] = Inhibition of GABA-B at 4 uM; how it was run: as §1
[36] = target: Beta-1 adrenergic receptor (Homo sapiens) (UniProt P08588); assay: Inhibition of adrenergic beta 1 receptor at 4 uM; how it was run: as §2
[37] = target: Insulin receptor (Homo sapiens) (UniProt P06213); assay: Inhibition of Insulin receptor at 4 uM; how it was run: as §1
[38] = Inhibition of diltiazem calcium channel at 4 uM; how it was run: as §2
[39] = Inhibition of KV channel at 4 uM; how it was run: as §1
[40] = target: Sodium- and chloride-dependent betaine transporter (Homo sapiens) (UniProt P48065); assay: Inhibition of GABA transporter at 4 uM; how it was run: as §1
[41] = target: Beta-2 adrenergic receptor (Homo sapiens) (UniProt P07550); assay: Inhibition of adrenergic beta 2 receptor at 4 uM; how it was run: as §2
[42] = Volume of distribution at steady state in rat at 1 mg/kg, iv; assay type: ADME, organism-based; parameters: dose 1 mg/kg, route intravenous; conditions: in vivo, read-out: Vdss; how it was run: as §5
[43] = Ratio of drug level in brain to plasma of rat at 1 mg/kg, iv; assay type: ADME, organism-based; parameters: dose 1 mg/kg, route intravenous; conditions: read-out: BPR; how it was run: as §5
[44] = target: 5-hydroxytryptamine receptor 7 (Homo sapiens) (UniProt P34969); assay: Inhibition of Serotonin 5HT7 receptor at 4 uM; how it was run: as §2
[45] = Half life in rat at 1 mg/kg, iv; assay type: ADME, organism-based; parameters: dose 1 mg/kg, route intravenous; conditions: in vivo; how it was run: as §7

Chain of Beta-1 adrenergic receptor (Homo sapiens) (P08588 whole entry, looked up): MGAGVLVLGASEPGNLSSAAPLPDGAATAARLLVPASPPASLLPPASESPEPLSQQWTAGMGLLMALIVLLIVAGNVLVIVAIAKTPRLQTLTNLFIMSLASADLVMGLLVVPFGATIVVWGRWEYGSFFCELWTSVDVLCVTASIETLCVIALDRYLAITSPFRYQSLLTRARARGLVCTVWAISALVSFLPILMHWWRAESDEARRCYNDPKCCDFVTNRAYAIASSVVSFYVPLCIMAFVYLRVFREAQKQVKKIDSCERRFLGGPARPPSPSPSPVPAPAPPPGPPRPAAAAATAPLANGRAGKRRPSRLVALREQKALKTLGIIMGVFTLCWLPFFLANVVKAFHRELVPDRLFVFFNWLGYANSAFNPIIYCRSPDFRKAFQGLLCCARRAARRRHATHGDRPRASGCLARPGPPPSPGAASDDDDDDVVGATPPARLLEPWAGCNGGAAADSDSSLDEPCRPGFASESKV
Chain of Insulin receptor (Homo sapiens) (P06213 28-758 limits assumed): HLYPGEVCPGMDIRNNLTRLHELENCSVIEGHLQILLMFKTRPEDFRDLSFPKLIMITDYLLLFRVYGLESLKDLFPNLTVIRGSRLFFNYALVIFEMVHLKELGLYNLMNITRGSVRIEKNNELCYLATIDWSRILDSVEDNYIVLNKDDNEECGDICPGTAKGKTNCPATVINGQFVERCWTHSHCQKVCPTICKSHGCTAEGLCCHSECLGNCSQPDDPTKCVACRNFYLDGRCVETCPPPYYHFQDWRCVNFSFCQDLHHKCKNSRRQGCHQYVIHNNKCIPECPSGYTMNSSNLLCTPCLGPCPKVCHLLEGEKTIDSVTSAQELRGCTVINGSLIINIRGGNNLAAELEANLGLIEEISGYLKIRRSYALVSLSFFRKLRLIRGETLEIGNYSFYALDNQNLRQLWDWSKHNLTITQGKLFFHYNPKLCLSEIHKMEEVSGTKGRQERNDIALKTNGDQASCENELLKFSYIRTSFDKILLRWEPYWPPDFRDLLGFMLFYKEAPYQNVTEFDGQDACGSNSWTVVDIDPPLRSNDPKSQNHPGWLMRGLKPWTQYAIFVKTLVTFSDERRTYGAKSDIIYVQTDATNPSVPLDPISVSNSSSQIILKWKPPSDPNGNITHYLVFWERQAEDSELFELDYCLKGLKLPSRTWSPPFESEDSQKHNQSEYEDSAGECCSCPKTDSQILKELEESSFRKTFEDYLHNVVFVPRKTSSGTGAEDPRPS
Chain of Insulin receptor (Homo sapiens) (P06213 763-1382 limits assumed): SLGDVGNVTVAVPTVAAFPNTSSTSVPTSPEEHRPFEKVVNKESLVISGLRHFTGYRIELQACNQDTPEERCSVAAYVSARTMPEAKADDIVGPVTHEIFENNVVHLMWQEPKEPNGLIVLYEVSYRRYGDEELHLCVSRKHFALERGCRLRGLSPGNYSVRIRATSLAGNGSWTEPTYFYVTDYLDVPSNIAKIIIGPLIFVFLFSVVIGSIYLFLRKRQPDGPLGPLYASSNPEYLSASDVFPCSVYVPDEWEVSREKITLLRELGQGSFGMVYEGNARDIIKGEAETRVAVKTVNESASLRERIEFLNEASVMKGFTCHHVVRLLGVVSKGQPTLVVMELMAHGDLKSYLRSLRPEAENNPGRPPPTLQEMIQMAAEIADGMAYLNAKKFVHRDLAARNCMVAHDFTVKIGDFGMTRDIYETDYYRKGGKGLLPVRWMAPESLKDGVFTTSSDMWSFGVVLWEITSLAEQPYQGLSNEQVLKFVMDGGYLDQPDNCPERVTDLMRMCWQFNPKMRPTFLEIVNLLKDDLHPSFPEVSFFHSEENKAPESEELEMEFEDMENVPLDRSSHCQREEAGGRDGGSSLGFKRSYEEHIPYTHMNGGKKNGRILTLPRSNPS
Chain of Cannabinoid receptor 1 (Homo sapiens) (P21554 whole entry): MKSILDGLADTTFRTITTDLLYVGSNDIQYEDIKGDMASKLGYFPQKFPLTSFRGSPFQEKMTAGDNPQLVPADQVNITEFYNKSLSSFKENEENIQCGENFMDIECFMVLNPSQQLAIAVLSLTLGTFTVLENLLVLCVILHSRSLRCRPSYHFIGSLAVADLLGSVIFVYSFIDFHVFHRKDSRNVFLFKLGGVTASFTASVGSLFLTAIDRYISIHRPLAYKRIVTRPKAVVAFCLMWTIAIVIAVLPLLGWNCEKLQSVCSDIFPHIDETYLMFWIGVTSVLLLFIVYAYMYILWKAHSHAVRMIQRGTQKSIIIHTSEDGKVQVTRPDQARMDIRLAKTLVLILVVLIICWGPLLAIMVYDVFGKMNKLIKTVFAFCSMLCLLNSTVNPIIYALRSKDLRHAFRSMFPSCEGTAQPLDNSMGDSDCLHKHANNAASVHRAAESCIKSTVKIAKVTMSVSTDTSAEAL
Chain of B2 bradykinin receptor (Homo sapiens) (P30411 whole entry): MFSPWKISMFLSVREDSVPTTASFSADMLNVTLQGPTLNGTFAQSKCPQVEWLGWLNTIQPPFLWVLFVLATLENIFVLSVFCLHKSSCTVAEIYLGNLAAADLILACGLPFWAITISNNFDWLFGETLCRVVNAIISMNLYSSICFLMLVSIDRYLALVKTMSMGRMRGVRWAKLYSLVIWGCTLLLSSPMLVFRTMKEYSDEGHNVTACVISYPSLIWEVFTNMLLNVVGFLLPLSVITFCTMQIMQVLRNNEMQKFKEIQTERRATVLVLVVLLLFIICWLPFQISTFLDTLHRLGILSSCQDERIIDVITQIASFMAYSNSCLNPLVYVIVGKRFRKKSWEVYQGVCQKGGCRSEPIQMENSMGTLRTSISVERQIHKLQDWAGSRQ
Chain of 5-hydroxytryptamine receptor 2A (Homo sapiens) (P28223 whole entry): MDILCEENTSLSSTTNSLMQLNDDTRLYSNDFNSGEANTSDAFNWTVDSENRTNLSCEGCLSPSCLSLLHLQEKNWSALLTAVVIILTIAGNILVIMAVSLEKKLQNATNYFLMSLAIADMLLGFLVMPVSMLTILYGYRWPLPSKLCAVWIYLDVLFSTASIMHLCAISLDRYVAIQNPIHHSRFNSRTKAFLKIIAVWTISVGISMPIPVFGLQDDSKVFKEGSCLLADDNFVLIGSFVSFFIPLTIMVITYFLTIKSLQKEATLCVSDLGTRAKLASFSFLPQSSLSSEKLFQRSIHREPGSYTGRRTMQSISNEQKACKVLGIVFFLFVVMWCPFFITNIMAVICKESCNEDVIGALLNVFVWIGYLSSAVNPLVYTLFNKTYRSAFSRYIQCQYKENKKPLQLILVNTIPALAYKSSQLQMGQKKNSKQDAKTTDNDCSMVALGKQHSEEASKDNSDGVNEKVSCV
Chain of Beta-2 adrenergic receptor (Homo sapiens) (P07550 whole entry, looked up): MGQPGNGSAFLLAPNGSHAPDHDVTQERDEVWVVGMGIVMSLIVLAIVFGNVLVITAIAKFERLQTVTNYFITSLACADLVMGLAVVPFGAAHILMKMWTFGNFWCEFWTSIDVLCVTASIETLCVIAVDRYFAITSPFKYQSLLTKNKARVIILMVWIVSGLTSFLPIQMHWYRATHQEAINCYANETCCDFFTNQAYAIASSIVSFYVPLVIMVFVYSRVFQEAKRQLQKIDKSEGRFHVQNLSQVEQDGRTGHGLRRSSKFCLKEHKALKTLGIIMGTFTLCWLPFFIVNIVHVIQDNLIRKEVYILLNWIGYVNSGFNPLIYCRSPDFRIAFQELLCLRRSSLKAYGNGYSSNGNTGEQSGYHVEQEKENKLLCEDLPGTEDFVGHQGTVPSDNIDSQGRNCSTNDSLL
Chain of hERG (KCNH2) (Q12809 whole entry): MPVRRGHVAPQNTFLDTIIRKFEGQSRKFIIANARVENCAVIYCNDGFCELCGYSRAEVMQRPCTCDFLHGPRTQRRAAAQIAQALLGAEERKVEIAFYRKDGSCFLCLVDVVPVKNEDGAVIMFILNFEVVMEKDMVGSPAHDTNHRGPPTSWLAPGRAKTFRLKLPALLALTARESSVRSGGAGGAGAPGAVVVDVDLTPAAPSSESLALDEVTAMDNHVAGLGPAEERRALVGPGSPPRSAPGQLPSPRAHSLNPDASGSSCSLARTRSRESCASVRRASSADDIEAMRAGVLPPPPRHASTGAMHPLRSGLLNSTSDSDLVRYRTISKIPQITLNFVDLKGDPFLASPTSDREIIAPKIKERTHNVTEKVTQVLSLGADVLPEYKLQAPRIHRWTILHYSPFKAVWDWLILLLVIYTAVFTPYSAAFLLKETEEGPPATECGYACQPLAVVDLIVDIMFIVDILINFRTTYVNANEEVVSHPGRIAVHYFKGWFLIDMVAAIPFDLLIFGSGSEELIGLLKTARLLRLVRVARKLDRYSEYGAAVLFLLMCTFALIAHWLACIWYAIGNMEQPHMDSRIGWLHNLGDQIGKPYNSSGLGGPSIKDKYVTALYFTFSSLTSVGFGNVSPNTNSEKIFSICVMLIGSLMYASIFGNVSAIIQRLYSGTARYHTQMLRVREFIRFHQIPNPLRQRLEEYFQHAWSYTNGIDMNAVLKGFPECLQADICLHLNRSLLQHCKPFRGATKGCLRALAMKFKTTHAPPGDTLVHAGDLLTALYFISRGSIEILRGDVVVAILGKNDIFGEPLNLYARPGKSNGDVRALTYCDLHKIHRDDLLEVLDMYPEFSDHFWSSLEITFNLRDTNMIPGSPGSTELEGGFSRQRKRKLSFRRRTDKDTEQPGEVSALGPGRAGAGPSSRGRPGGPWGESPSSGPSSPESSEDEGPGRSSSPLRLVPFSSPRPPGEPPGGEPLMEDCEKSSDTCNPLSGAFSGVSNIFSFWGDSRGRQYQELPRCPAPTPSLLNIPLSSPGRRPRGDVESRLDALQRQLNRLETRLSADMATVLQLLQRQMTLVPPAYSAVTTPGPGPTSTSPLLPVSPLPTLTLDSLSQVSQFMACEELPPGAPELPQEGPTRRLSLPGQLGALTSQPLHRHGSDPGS

inhibition [1]: > 16% | inhibition [2]: > 16% | inhibition [3]: > 16% | inhibition [5]: > 16% | inhibition [7]: > 16% | inhibition [8]: inactive | inhibition [9]: > 16% | AUC (Rattus norvegicus [10]): 4499 ng·h/mL | fraction unbound [11]: 0.008 | inhibition [12]: > 16% | CL/F [13]: 12 mL/min/kg | inhibition [14]: > 16% | inhibition [15]: > 16% | inhibition [16]: > 16% | inhibition [18]: > 16% | Vdss (Rattus norvegicus [19]): 7.8 L/kg | half-life [20]: 2 h | Cmax [21]: 456 ng/mL | AUC (Rattus norvegicus [22]): 4499 ng·h/mL | inhibition [23]: > 16% | inhibition [25]: > 16% | inhibition [27]: > 16% | half-life [28]: 2 h | Ki [29]: 9.8 nM | inhibition [30]: > 16% | inhibition [31]: > 16% | inhibition [32]: > 16% | inhibition [33]: > 16% | inhibition [34]: > 16% | inhibition [35]: > 16% | inhibition [36]: > 16% | inhibition [37]: > 16% | inhibition [38]: > 16% | inhibition [39]: > 16% | inhibition [40]: > 16% | inhibition [41]: > 16% | Vd [42]: 7.8 L/kg | Kp [43]: 5.4 | inhibition [44]: > 16% | half-life [45]: 8.4 h
SMILES: CCC(CC)Nc1nc(C)c(-c2ccc(OC(F)(F)F)cc2OC)nc1OC
Activity (Rattus norvegicus [4]): Active | Activity (Rattus norvegicus [6]): Non-toxic | Activity (Rattus norvegicus [17]): Non-toxic | Activity (Rattus norvegicus [24]): Dose-dependent effect | Activity (Rattus norvegicus [26]): Active | inhibition at 3 µM (hERG (KCNH2)): 17%
